Source: ChEMBL document CHEMBL1671813, “Discovery of potent competitive antagonists and positive modulators of the P2X2 receptor” (J Med Chem, 2011)
pIC50: −log10 of the molar value.

Key:
P2X purinoceptor 2 = target: T1, P2X purinoceptor 2 (Rattus norvegicus, UniProt P49653); assay: Antagonist activity against rat P2X2 receptor expressed in Xenopus laevis oocyte assessed as inhibition of ATP-induced inward current by two-electrode voltage-clamp electrophysiology
T1 sequence (P49653 whole entry): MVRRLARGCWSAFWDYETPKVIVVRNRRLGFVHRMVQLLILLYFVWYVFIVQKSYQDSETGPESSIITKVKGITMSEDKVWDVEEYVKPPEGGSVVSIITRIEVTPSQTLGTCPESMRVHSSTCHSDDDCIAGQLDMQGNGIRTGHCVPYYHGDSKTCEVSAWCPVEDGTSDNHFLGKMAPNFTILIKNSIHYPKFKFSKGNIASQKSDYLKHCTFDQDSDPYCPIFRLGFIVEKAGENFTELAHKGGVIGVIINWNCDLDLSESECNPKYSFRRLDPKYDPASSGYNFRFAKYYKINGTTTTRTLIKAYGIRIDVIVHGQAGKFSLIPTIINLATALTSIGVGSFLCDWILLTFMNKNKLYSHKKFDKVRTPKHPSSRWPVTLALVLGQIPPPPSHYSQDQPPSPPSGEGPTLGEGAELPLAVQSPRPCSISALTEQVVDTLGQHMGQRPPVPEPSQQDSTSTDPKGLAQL

P2X purinoceptor 4 = target: T2, P2X purinoceptor 4 (Rattus norvegicus, UniProt P51577); assay: Antagonist activity against rat P2X4 receptor expressed in Xenopus laevis oocyte assessed as inhibition of ATP-induced inward current by two-electrode voltage-clamp electrophysiology
T2 sequence (P51577 whole entry): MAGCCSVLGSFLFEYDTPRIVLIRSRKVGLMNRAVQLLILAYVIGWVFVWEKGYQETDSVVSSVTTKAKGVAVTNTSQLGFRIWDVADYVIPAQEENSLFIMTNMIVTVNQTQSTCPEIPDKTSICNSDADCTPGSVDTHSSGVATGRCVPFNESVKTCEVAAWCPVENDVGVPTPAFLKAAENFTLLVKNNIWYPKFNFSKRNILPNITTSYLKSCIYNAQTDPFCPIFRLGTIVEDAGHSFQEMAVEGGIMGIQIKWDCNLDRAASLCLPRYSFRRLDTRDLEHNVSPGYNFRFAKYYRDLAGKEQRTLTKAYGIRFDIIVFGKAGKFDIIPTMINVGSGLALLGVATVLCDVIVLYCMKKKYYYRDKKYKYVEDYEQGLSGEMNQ

[1] = target: T3, P2X purinoceptor 2 (Rattus norvegicus) (UniProt P49653); assay: Antagonist activity against rat P2X2 receptor expressed in Xenopus laevis oocyte assessed as potentiation of ATP-induced inward current at 100 nM by two-electrode voltage-clamp electrophysiology
T3 sequence (whole entry): T1 sequence (P49653 whole entry)

P2Y purinoceptor 2 = P2Y purinoceptor 2 (Homo sapiens, UniProt P41231); assay: Antagonist activity against human P2Y2 receptor expressed in 1321N1 astrocytoma cells by calcium mobilization assay; assay type: functional, cell-based
In short: (§1)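 Astrocytoma cell lines stably transfected with human P2Y2, human P2Y4 or rat P2Y6 receptor. Inhibition of receptor-mediated intracellular calcium mobilization was measured.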

P2Y purinoceptor 4 = P2Y purinoceptor 4 (Homo sapiens, UniProt P51582); assay: Antagonist activity against human P2Y4 receptor expressed in 1321N1 astrocytoma cells by calcium mobilization assay; assay type: functional, cell-based
In short: as §1

[2] = target: P2Y purinoceptor 6 (Rattus norvegicus) (UniProt Q63371); assay: Antagonist activity against rat P2Y6 receptor expressed in 1321N1 astrocytoma cells by calcium mobilization assay

Chain of P2Y purinoceptor 2 (P41231 whole entry): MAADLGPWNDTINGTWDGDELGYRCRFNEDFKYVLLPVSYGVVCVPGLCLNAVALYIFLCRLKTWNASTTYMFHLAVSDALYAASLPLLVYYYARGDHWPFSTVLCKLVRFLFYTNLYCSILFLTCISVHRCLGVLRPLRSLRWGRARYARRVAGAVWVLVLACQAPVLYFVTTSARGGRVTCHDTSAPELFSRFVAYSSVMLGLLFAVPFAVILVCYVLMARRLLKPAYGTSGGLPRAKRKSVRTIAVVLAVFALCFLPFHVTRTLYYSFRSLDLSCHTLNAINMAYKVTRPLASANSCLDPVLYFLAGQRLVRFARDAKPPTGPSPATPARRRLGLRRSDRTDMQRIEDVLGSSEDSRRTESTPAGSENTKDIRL
Chain of P2Y purinoceptor 4 (P51582 whole entry): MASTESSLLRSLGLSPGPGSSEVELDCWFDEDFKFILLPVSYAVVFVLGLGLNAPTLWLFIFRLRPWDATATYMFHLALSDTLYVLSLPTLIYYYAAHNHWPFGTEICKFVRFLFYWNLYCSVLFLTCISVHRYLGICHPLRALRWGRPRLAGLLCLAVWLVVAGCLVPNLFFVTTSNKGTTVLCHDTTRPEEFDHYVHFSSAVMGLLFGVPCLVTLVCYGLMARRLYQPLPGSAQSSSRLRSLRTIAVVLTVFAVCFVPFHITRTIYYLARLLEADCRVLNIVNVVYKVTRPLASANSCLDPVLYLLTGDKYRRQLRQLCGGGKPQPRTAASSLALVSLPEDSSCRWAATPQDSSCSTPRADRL

Row | SMILES | pIC50 (P2X purinoceptor 2) | pIC50 (P2X purinoceptor 4) | potentiation % [1] [%] | pIC50 (P2Y purinoceptor 2) | pIC50 (P2Y purinoceptor 4) | pIC50 [2]
1 | Nc1c(S(=O)(=O)O)cc(NC2CCCCC2)c2c1C(=O)c1ccccc1C2=O | 6.00 | < 5.00 |  |  |  | 
2 | CCc1cccc(Nc2cc(S(=O)(=O)O)c(N)c3c2C(=O)c2ccccc2C3=O)c1 | < 6.00 |  |  |  |  | 
3 | Nc1c(S(=O)(=O)O)cc(Nc2cccc(C(=O)O)c2)c2c1C(=O)c1ccccc1C2=O | 6.00 | < 5.00 |  |  |  | 
4 | Nc1c(S(=O)(=O)O)cc(Nc2cccc(Br)c2)c2c1C(=O)c1ccccc1C2=O | 6.00 | < 5.00 |  |  |  | 
5 | Nc1c(S(=O)(=O)O)cc(Nc2cc(Cl)ccc2C(=O)O)c2c1C(=O)c1ccccc1C2=O | 6.00 | < 5.00 |  |  |  | 
6 | Nc1c(S(=O)(=O)O)cc(Nc2ccc(S(=O)(=O)O)c(Nc3nc(O)nc(O)n3)c2)c2c1C(=O)c1ccccc1C2=O | 6.52 |  |  |  |  | 
7 | CCOP(=O)(Cc1ccc(Nc2cc(S(=O)(=O)O)c(N)c3c2C(=O)c2ccccc2C3=O)cc1)OCC | 6.00 | < 5.00 |  |  |  | 
8 | Nc1ccc(Nc2cc(S(=O)(=O)O)c(N)c3c2C(=O)c2ccccc2C3=O)cc1S(=O)(=O)O | 6.00 | < 5.00 |  |  |  | 
9 | CC(=O)Nc1ccc(Nc2cc(S(=O)(=O)O)c(N)c3c2C(=O)c2ccccc2C3=O)cc1 | 6.16 | < 5.00 |  |  |  | 
10 | Nc1c(S(=O)(=O)O)cc(Nc2cccc3ccccc23)c2c1C(=O)c1ccccc1C2=O | < 5.00 | < 5.00 |  |  |  | 
11 | Cc1cccc(Nc2cc(C)c(N)c3c2C(=O)c2ccccc2C3=O)c1 | < 5.00 | < 5.00 |  |  |  | 
12 | Cc1ccc(Nc2cc(S(=O)(=O)O)c(N)c3c2C(=O)c2ccccc2C3=O)c(C)c1 | 6.00 | < 5.00 |  |  |  | 
13 | Nc1c(S(=O)(=O)O)cc(Nc2ccccc2S(=O)(=O)O)c2c1C(=O)c1ccccc1C2=O | < 5.00 | < 5.00 |  |  |  | 
14 | Cc1ccc(Nc2cc(S(=O)(=O)O)c(N)c3c2C(=O)c2ccccc2C3=O)cc1 | 6.00 | < 5.00 |  |  |  | 
15 | Nc1c(S(=O)(=O)O)cc(Nc2ccc(Nc3nc(Cl)nc(Cl)n3)c(S(=O)(=O)O)c2)c2c1C(=O)c1ccccc1C2=O | 5.94 | < 5.00 |  |  |  | 
16 | Nc1cc(Nc2cc(S(=O)(=O)O)c(N)c3c2C(=O)c2ccccc2C3=O)cc(C(=O)O)c1 | 6.00 | < 5.00 |  |  |  | 
17 | COc1cc(Nc2cc(S(=O)(=O)O)c(N)c3c2C(=O)c2ccccc2C3=O)cc(OC)c1 | < 6.00 |  |  |  |  | 
18 | Nc1c(S(=O)(=O)O)cc(Nc2ccc(C(=O)O)cc2)c2c1C(=O)c1ccccc1C2=O | 6.00 | < 5.00 |  |  |  | 
19 | Nc1c(S(=O)(=O)O)cc(Nc2cccc([N+](=O)[O-])c2)c2c1C(=O)c1ccccc1C2=O | < 6.00 |  |  |  |  | 

Row | SMILES | pIC50 (P2X purinoceptor 2) | pIC50 (P2X purinoceptor 4) | potentiation % [1] [%] | pIC50 (P2Y purinoceptor 2) | pIC50 (P2Y purinoceptor 4) | pIC50 [2]
20 | Cc1cc(C)cc(Nc2cc(S(=O)(=O)O)c(N)c3c2C(=O)c2ccccc2C3=O)c1 |  |  | 106 |  |  | 
21 | Nc1c(S(=O)(=O)O)cc(Nc2ccc(O)c(C(=O)O)c2)c2c1C(=O)c1ccccc1C2=O | 6.00 | < 5.00 |  |  |  | 
22 | Nc1c(S(=O)(=O)O)cc(Nc2ccc(Nc3nc(Cl)nc(Cl)n3)cc2)c2c1C(=O)c1ccccc1C2=O | 6.93 | < 5.00 |  | 4.92 | 5.00 | 5.00
23 | Cc1cccc(Nc2cc(S(=O)(=O)O)c(N)c3c2C(=O)c2ccccc2C3=O)c1C | 6.00 | < 5.00 |  |  |  | 
24 | Nc1c(S(=O)(=O)O)cc(Nc2ccccc2O)c2c1C(=O)c1ccccc1C2=O | 6.00 | < 5.00 |  |  |  | 
25 | Nc1c(S(=O)(=O)O)cc(Nc2cccc(F)c2)c2c1C(=O)c1ccccc1C2=O | < 6.00 |  |  |  |  | 
26 | Nc1c(S(=O)(=O)O)cc(Nc2ccc(Nc3ncccn3)cc2)c2c1C(=O)c1ccccc1C2=O | < 6.00 | < 5.00 |  |  |  | 
27 | Nc1cc(Nc2cc(S(=O)(=O)O)c(N)c3c2C(=O)c2ccccc2C3=O)ccc1S(=O)(=O)O | 6.00 | < 5.00 |  |  |  | 
28 | Nc1c(S(=O)(=O)O)cc(Nc2ccc(Nc3ccccc3)c(S(=O)(=O)O)c2)c2c1C(=O)c1ccccc1C2=O |  |  | 110 |  |  | 
29 | Nc1c(S(=O)(=O)O)cc(Nc2cc(Nc3nc(Cl)nc(Cl)n3)cc(C(=O)O)c2)c2c1C(=O)c1ccccc1C2=O | 6.53 | < 5.00 |  | 5.49 | 5.84 | 5.59
30 | Nc1c(S(=O)(=O)O)cc(Nc2ccc(Cl)cc2C(=O)O)c2c1C(=O)c1ccccc1C2=O | 6.00 | < 5.00 |  |  |  | 
31 | Nc1c(S(=O)(=O)O)cc(Nc2ccc(Nc3nc(O)nc(O)n3)cc2)c2c1C(=O)c1ccccc1C2=O | 6.71 | < 5.00 |  | 4.52 | 5.00 | 
32 | Nc1c(S(=O)(=O)O)cc(Nc2ccc(Nc3nc(Cl)nc(Nc4ccccc4S(=O)(=O)O)n3)c(S(=O)(=O)O)c2)c2c1C(=O)c1ccccc1C2=O [CIBACRON BLUE 3GA] | < 6.00 | 4.40 |  |  |  | 
33 | Nc1c(S(=O)(=O)O)cc(Nc2cc(F)cc(F)c2)c2c1C(=O)c1ccccc1C2=O | < 6.00 |  |  |  |  | 
34 | Nc1c(S(=O)(=O)O)cc(Nc2cccc(C(F)(F)F)c2)c2c1C(=O)c1ccccc1C2=O | < 6.00 |  |  |  |  | 
35 | Nc1c(S(=O)(=O)O)cc(Nc2ccc(Oc3ccccc3)cc2)c2c1C(=O)c1ccccc1C2=O | 6.00 | < 5.00 |  |  |  | 
36 | COc1ccccc1Nc1cc(S(=O)(=O)O)c(N)c2c1C(=O)c1ccccc1C2=O | 5.70 | < 5.00 |  |  |  | 
37 | Nc1c(S(=O)(=O)O)cc(Nc2cccc(Nc3nc(Cl)nc(Cl)n3)c2)c2c1C(=O)c1ccccc1C2=O | 7.07 |  |  | 4.61 | 5.00 | < 5.00
38 | Cc1ccccc1Nc1cc(S(=O)(=O)O)c(N)c2c1C(=O)c1ccccc1C2=O | 6.00 | < 5.00 |  |  |  | 

Row | SMILES | pIC50 (P2X purinoceptor 2) | pIC50 (P2X purinoceptor 4) | potentiation % [1] [%] | pIC50 (P2Y purinoceptor 2) | pIC50 (P2Y purinoceptor 4) | pIC50 [2]
39 | Nc1cccc(Nc2cc(S(=O)(=O)O)c(N)c3c2C(=O)c2ccccc2C3=O)c1 | 6.00 | < 5.00 |  |  |  | 
40 | Nc1c(S(=O)(=O)O)cc(Nc2ccc(F)cc2)c2c1C(=O)c1ccccc1C2=O | 6.00 | < 5.00 |  |  |  | 
41 | Cc1cc(C)c(Nc2cc(S(=O)(=O)O)c(N)c3c2C(=O)c2ccccc2C3=O)c(C)c1 [ACID BLUE 129] | 6.00 | < 5.00 |  |  |  | 
42 | Nc1c(S(=O)(=O)O)cc(Nc2cccc(Cl)c2)c2c1C(=O)c1ccccc1C2=O | 7.00 |  |  |  | 4.66 | < 5.00
43 | Nc1c(S(=O)(=O)O)cc(Nc2ccc(O)cc2)c2c1C(=O)c1ccccc1C2=O | 6.23 | < 5.00 |  |  | 5.65 | 5.28
44 | Nc1c(S(=O)(=O)O)cc(Nc2ccc(CC(=O)O)cc2)c2c1C(=O)c1ccccc1C2=O | 6.00 | < 5.00 |  |  |  | 
45 | Nc1c(S(=O)(=O)O)cc(Nc2ccccc2C(=O)O)c2c1C(=O)c1ccccc1C2=O | 6.00 | < 5.00 |  |  |  | 
46 | Cc1cc(C)c(Nc2cc(S(=O)(=O)O)c(N)c3c2C(=O)c2ccccc2C3=O)c(C)c1N | 6.00 | < 5.00 |  |  |  | 
47 | CCOc1ccccc1Nc1cc(S(=O)(=O)O)c(N)c2c1C(=O)c1ccccc1C2=O | 6.00 | < 5.00 |  |  |  | 
48 | Nc1ccc(Nc2cc(S(=O)(=O)O)c(N)c3c2C(=O)c2ccccc2C3=O)cc1 | < 5.00 | < 5.00 |  |  |  | 
49 | Cc1cc(Nc2ccccc2)c2c(c1N)C(=O)c1ccccc1C2=O | < 5.00 | < 5.00 |  |  |  | 
50 | Nc1c(S(=O)(=O)O)cc(Nc2ccc(Nc3ncccn3)c(S(=O)(=O)O)c2)c2c1C(=O)c1ccccc1C2=O | 6.00 | < 5.00 |  |  |  | 
51 | Nc1c(S(=O)(=O)O)cc(Nc2ccc(S(=O)(=O)O)cc2)c2c1C(=O)c1ccccc1C2=O | 6.00 | < 5.00 |  |  |  | 
52 | COc1ccc(Nc2cc(S(=O)(=O)O)c(N)c3c2C(=O)c2ccccc2C3=O)cc1 | 5.76 | < 5.00 |  |  |  | 
53 | Nc1ccccc1Nc1cc(S(=O)(=O)O)c(N)c2c1C(=O)c1ccccc1C2=O | 6.00 | < 5.00 |  |  |  | 
54 | COc1nc(Cl)nc(Nc2ccc(Nc3cc(S(=O)(=O)O)c(N)c4c3C(=O)c3ccccc3C4=O)cc2S(=O)(=O)O)n1 | 6.24 | < 5.00 |  | 4.62 | < 5.00 | < 5.00
55 | Cc1c(N)cccc1Nc1cc(S(=O)(=O)O)c(N)c2c1C(=O)c1ccccc1C2=O | 6.00 | < 5.00 |  |  |  | 
56 | Nc1c(S(=O)(=O)O)cc(Nc2ccccc2)c2c1C(=O)c1ccccc1C2=O [ACID BLUE 25] | 6.00 | < 5.00 |  |  |  | 4.07
